# TRPC6 inh: blocks the mouse TRPC6 cation channel. AID 2553. Q61143. B-score at 10 µM. hit rate 1.1% among 310,000. HEK293-TRPC6, membrane potential dye, ACh-evoked depolarization; stronger effect = lower value;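 active means B-score under library mean minus 3 SD, initial fluorescence not abnormally high, positive integrated signal ratio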;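 further: B-score derived from integrated fluorescence ratio over the kinetic read; more negative B-score means stronger inhibition of depolarization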
# TRPC4 act: activators of mouse TRPC4 channel; Q9QUQ5; HEK293 TRPC4beta/mu-opioid, Fluo4 calcium fluorescence; stronger effect = higher value; B-score at 10 µM; hit rate 0.49% among 310,000; AID 2237;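 active means B-score above 5 SD of library B-scores, and initial fluorescence ratio not above library mean plus 5 SD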;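 further: positive B-score marks a calcium rise read as TRPC4 activation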
#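 Assay system – TRPC4beta and mu-opioid receptor HEK293 stable cells · Measured by – Fluo4 fluorescence, kinetic · Schedule – dye loading 45 min room temperature, 110 s kinetic read · Read-out – B-scored integrated calcium fluorescence ratio · Controls – buffer and maximal DAMGO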
# Kir21 block: Kir2.1 (mouse) channel inhibition; P35561; HEK293-Kir2.1, FluxOR thallium flux fluorescence; stronger effect = lower value; B-score at 10 µM; hit rate 0.85% among 310,000;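 active means fluorescence ratio B-score at or below minus 3 SD of library scores, with starting-brightness B-score within 2 SD, cut at about -4.2 in these data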;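 further: channel flux triggered by added potassium and thallium sulfate stimulus; B-score of peak minus minimum fluorescence over baseline after thallium stimulus; more negative B-score means stronger Kir2.1 block with less thallium influx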
# TRPC4 inh: inhibitors of mouse TRPC4 channel | HEK293 TRPC4beta/mu-opioid, DAMGO-evoked Fluo4 calcium flux; stronger effect = lower value | B-score at 10 µM | hit rate 0.39% among 300,000 | AID 2247;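 active means B-score over 3 SD under the library average, no early fluorescence shift, positive overall ratio signal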
#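 Assay system: HEK293 cells with stable TRPC4beta plus mu-opioid receptor expression; Probe or stimulus: DAMGO in two steps, submaximal then maximal; Dosing: single-point compound dosing; Measured by: Fluo4 calcium-dye fluorescence, kinetic read; Read-out basis: B score from integrated Fluo4 fluorescence ratio.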
# TRPC4 PAM: allosterically enhances the mouse TRPC4 cation channel | hit rate 0.42% among 310,000 | HEK293 TRPC4beta/mu-opioid, DAMGO EC20, Fluo-4 Ca2+ flux; stronger effect = higher value | B-score at 10 µM;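 active means B-score of calcium response area above 5 SD of library B-scores, with initial fluorescence ratio within 5 SD of library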
# TRPC6 activator: mouse TRPC6 channel activation | HEK293-TRPC6 membrane potential dye fluorescence; stronger effect = higher value | Q61143 | B-score at 10 µM | hit rate 0.13% among 310,000;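 active means B-score of the integrated fluorescence ratio above library mean plus 3 SD, and starting fluorescence ratio within library mean plus 5 SD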;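 further: higher score means more depolarization so channel activation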
# Hits are given with their value; i = inactive. In the library only some 2.9% were active in any assay of this set; here they are far more common.
SMILES,TRPC6 inh,TRPC4 act,Kir21 block,TRPC4 inh,TRPC4 PAM,TRPC6 activator
CC(=O)C1=C(O)C(=O)N(c2ccc(S(N)(=O)=O)cc2)C1c1cccc([N+](=O)[O-])c1 (configuration not stated),i,i,i,i,i,i
NC(=O)N=Nc1c(O)[nH]c2c(Br)cc(Br)cc12,i,i,i,i,11,i
O=[N+]([O-])c1ccc(O)c(C2=NNC(c3ccccc3F)C2)c1 (configuration not stated),i,101,i,-6,i,i
CC(C)(C)OC(=O)NCCc1nnc(SCc2cccc(Cl)c2)o1,i,i,-12,i,i,i
CC12CC(c3ccccc3O1)N(C(=O)c1ccco1)C(=S)N2c1ccc(F)cc1 (configuration not stated),i,i,i,i,i,i
Cn1c2ccccc2c(=O)c2ccc(C#CC3(N)CCCCC3)cc21,-8.6,i,i,i,i,i
Cc1ccc(CSc2nnc(-c3cccc(S(=O)(=O)N4CCOCC4)c3)n2C2CCCC2)cc1,i,i,i,i,18,i
CC(C)c1ccccc1NC(=O)COC(=O)Cc1c[nH]c2ccccc12,i,i,-5.4,i,i,i
O=C1CCCN1CC(O)CS(=O)(=O)Cc1ccc(Cl)cc1 (configuration not stated),i,i,i,i,i,i
Cc1ccc(NC(=O)CSc2nnc(-c3ccco3)c(-c3ccco3)n2)cc1,i,i,i,i,i,i
O=C(Nc1ccc(F)cc1)Nc1cc(S(=O)(=O)N2CCOCC2)ccc1N1CCCC1,i,i,i,i,39,i
CC(NC(=O)/C(=C/c1cccc([N+](=O)[O-])c1)NC(=O)c1ccco1)C(=O)O (configuration not stated),i,i,i,i,i,i
O=S(=O)(c1ccccc1)c1nc(-c2ccccc2)oc1N1CCOCC1,i,i,i,i,i,i
CC1=C(C)/C(=N\OS(=O)(=O)c2ccccc2)C=CC1=O,i,i,-11.1,i,i,i
CC1CCCN(c2c([N+](=O)[O-])cc(C(=O)O)cc2[N+](=O)[O-])C1 (configuration not stated),i,i,i,-5,i,i
CCOc1cc(CNCc2ccncc2)cc(Br)c1OCc1ccc(F)cc1,i,i,-13,i,i,i
O=C1NC(c2ccccc2)=C(c2nc3ccccc3s2)C(c2ccc(F)cc2)N1 (configuration not stated),i,i,i,i,11,i
COCCN(C(=O)CSc1nc2ccc(Cl)cc2[nH]1)c1c(N)n(Cc2ccccc2)c(=O)[nH]c1=O,i,i,i,-5,i,i
CCOCCCNC(=O)CN1C(=O)c2ccccc2Sc2ncccc21,i,i,i,i,i,i
CN(C)CCCN(C(=O)c1ccc(S(=O)(=O)N2CCc3ccccc3C2)cc1)c1nc2c(F)cc(F)cc2s1,i,58,i,i,i,i
Cc1ccccc1CSc1nccn1-c1ccccc1,i,i,-4.4,i,i,i
Cc1ccccc1-n1ncc2c1CC(C)(C)CC2NC(=O)C1=CC(=O)CC(C)(C)O1 (configuration not stated),i,i,i,i,i,i
CC(C)n1c(NCc2ccccc2O)nc2ccccc21,i,i,i,-6,i,i
O=C(CSc1nn(-c2ccccc2)c(=S)s1)Nn1cnnc1,i,i,i,i,i,i
COc1ccccc1CNCC(c1ccccc1)c1ccccc1,i,i,-8.5,-6,i,i
SMILES,TRPC6 inh,TRPC4 act,Kir21 block,TRPC4 inh,TRPC4 PAM,TRPC6 activator
COc1ccc(N2CCN(S(=O)(=O)CCNC(=O)c3cc(=O)c4ccccc4o3)CC2)cc1,i,i,i,i,i,i
CCN(CC(=O)N1CCOCC1)S(=O)(=O)c1ccc(Cl)cc1,i,i,i,i,i,i
O=C(NC1CCCN(Cc2ccc(Cl)cc2)C1)c1c(F)cccc1F (configuration not stated),i,i,i,i,i,i
CCOC(=O)N1CCC(NC(=O)Cc2ccccc2)CC1,i,i,i,i,i,i
NNc1ccc2c(C(F)(F)F)cc(C(F)(F)F)nc2n1,i,i,i,i,i,i
Cc1ccc(NC(=O)NC(=O)CN2C(=O)NC3(CCCCCCC3)C2=O)c(C)c1,-5.6,i,i,i,i,i
Cc1cc2c(cc1C)N(Cc1ccc(Cl)cc1)C1=NCCCN12,i,i,i,i,111,i
CCCCOc1ccc(C(=O)NNC(=S)NC(=O)CC)cc1,i,73,i,i,i,i
CC(C)CN(C(=O)C1CC1)c1c(N)n(Cc2ccccc2)c(=O)[nH]c1=O,i,i,i,i,31,i
COc1cc(CCC(=O)OCC(=O)NCc2ccc(Cl)cc2)cc(OC)c1OC,i,i,-4.39,i,i,i
CC(=C1C(=O)c2ccccc2C1=O)N1CCN(C/C=C/c2ccccc2)CC1,i,49,i,i,i,i
CCOc1cc(/C=C2\COc3ccccc3C2=O)cc(Br)c1OCC(=O)N(C)C,i,i,-5,i,i,i
Cc1ccc(CNc2ncc(-c3ccc4c(c3)OCO4)n2C)cc1,i,i,-10,i,i,i
Cc1nn(-c2ccccc2)c(Cl)c1/C=N/Nc1ccc(S(=O)(=O)Nc2ccccc2C(=O)O)cc1[N+](=O)[O-],i,i,i,-6,i,i
Cc1ccccc1C(=O)N1CCN(CCNC(=O)C(=O)Nc2ccc(Br)cc2)CC1,i,i,i,i,i,i
COc1ccc(OCC(=O)Nc2ccccc2N2CCCCC2)cc1,i,i,i,i,i,i
COc1ccc(CN(C)CC(=O)Nc2sc3c(c2C#N)CCC3)cc1OC,i,i,i,-6,i,i
Cc1ccccc1CSc1nnc(-c2ccccn2)n1C,i,i,i,i,i,i
O=C(Nc1ccccc1)Nc1cc(S(=O)(=O)N2CCOCC2)ccc1N1CCCC1,i,i,i,i,i,i
O=C(COC(=O)C1(c2cccc(F)c2)CCCC1)NCc1ccc2c(c1)OCO2,i,i,-4.21,i,i,i
O=C(O)CCC(=O)NCc1c(Cl)cccc1Sc1ccc(Cl)cc1,i,i,i,i,i,i
Cc1cc(C)c(C2=Nn3c(C)nnc3SC2C)cc1C (configuration not stated),i,i,i,i,i,i
CC1CCC2C(=O)N(c3ccc(NC4CCN(Cc5ccccc5)CC4)c([N+](=O)[O-])c3)C(=O)C2C1 (configuration not stated),i,72,i,i,i,i
Fc1ccc(COc2cccc(CNCc3ccncc3)c2)cc1,i,i,i,i,i,i
Cc1cc(CCCCCCCCc2cc(C)cc(=O)o2)oc(=O)c1,i,i,i,i,i,i
Cc1nnc(OCc2nc3ccccc3n2C)c2ccccc12,i,i,-4.7,i,i,i

# Screening results: PubChem BioAssay, Johns Hopkins Ion Channel Center
